The source made the active and inactive calls. The calls are words filed in the database; no cut-off is given here.

The subject of experiment [1] is Trypanosoma brucei. Kind of experiment: Cell cycle arrest in Trypanosoma brucei bloodstream form assessed as accumulation at G2 phase at 2 mM after 24 hrs using propidium iodide staining by FACS analysis. In kind it is functional. In outline: (§1)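 T. brucei bloodstream forms (MITat 1.2, strain EATRO 427), axenic culture at 37°C, 5% CO₂. Treated 24 h. At least 5 × 10⁵ cells washed in PBS, lysed hypotonically 30 min at room temperature in 10 mM phosphate buffer pH 7.4 with 6 μM digitonin. Nuclei stained with propidium iodide (10 μg/ml final) and analysed by flow cytometry for G₁/S/G₂ distribution and degraded DNA.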

Experiment [2] deals with Trypanosoma brucei. Kind of experiment: Induction of apoptosis-like programmed cell death in Trypanosoma brucei bloodstream form assessed as phosphatidylserine exposure in outer leaflet of plasma membrane at 3 mM after 24 hrs by V-Fluos staining staining. The experiment is classed as functional. In outline: (§2)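 After 24 h DHA exposure of axenic bloodstream-form T. brucei MITat 1.2 (EATRO 427; 37°C, 5% CO₂), cells were washed in HEPES buffer (10 mM, pH 7.4, 140 mM NaCl, 5 mM CaCl₂). They were then stained with annexin V-Fluos for 15 min at 4°C and analysed by flow cytometry.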

Experiment [3] deals with Trypanosoma brucei. Kind of experiment: Effect on morphological changes in Trypanosoma brucei bloodstream form assessed as dilation of mitochondrion membrane at 3 mM after 24 hrs by transmission electron microscopy. The experiment is classed as functional, organism-based. In outline:
(§3)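 Parasites exposed 24 h to 3 mM DHA. 10⁸ cells fixed 1 h at 4°C in 2% glutaraldehyde in 0.2 M sodium cacodylate with 0.12 M sucrose, held overnight in buffer, postfixed in 1.5% osmium tetroxide and stained with 0.5% uranyl acetate. Dehydrated in ethanol, cleared in propylene oxide, embedded in Agar 100. Sections stained with 5% uranyl acetate and 0.4% lead citrate for TEM. Rapamycin (5 μM) served as the autophagy positive control.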

For experiment [4], the system named is Trypanosoma brucei. Kind of experiment: Trypanocidal activity against Trypanosoma brucei bloodstream form assessed as decrease in cell density after 24 hrs by spectrophotometry. The experiment is classed as functional, organism-based. In outline:
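Proliferation measured in complete medium (33 mM glucose, 15% serum) with a range of DHA concentrations. Cell density followed over 24 h. Triplicate, SD.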

Experiment [5] has as its system Trypanosoma brucei. In words: Effect on morphological changes in Trypanosoma brucei bloodstream form assessed as presence of one or two nucleus at 3 mM after 24 hrs by transmission electron microscopy. In kind it is functional, organism-based. An outline of the steps: as §3
Experiment [6] relates to Trypanosoma brucei. In words: Effect on morphological changes in Trypanosoma brucei bloodstream form assessed as presence of more than one flagellum at 3 mM after 24 hrs by transmission electron microscopy. In kind it is functional, organism-based. In outline: as §3
Experiment [7] deals with Trypanosoma brucei. Kind of experiment: Induction of apoptosis-like programmed cell death in Trypanosoma brucei bloodstream form assessed as phosphatidylserine exposure in outer leaflet of plasma membrane at 5 uM after 24 hrs by V-Fluos staining staining. In kind it is functional.
In experiment [8] the test system is Trypanosoma brucei. Kind of experiment: Induction of apoptosis-like programmed cell death in Trypanosoma brucei bloodstream form assessed as phosphatidylserine exposure in outer leaflet of plasma membrane at 2 mM after 24 hrs by V-Fluos staining staining. The experiment is classed as functional. An outline of the steps:
as §2

Experiment [9] concerns Trypanosoma brucei. In words: Trypanocidal activity against Trypanosoma brucei bloodstream form assessed as decrease in cell viability at 1 mM up to 40 mins by spectrophotometry. In kind it is functional, organism-based. An outline of the steps:
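Viability as a carbon source. Bloodstream forms incubated in basic medium lacking glucose and serum: unsupplemented, with 1 mM glucose, or with 1 mM DHA. Cell density and motility followed over time. Triplicate, SD.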

For experiment [10], the system named is Trypanosoma brucei. Kind of experiment: Induction of apoptosis-like programmed cell death in Trypanosoma brucei bloodstream form assessed as phosphatidylserine exposure in outer leaflet of plasma membrane at 4 mM after 24 hrs by V-Fluos staining staining. In kind it is functional. In outline: as §2
Experiment [11] has as its system Trypanosoma brucei. In words: Effect on morphological changes in Trypanosoma brucei bloodstream form assessed as appearance of multiple folds in mitochondrion membrane at 3 mM after 24 hrs by transmission electron microscopy. In kind it is functional, organism-based. In outline: as §3
Experiment [12] relates to Trypanosoma brucei. In words: Induction of necrosis in Trypanosoma brucei bloodstream form assessed as death of total cell population at > 4 mM up to 24 hrs using propidium iodide staining by FACS analysis.
Experiment [13] concerns Trypanosoma brucei. Kind of experiment: Effect on cell cycle of Trypanosoma brucei bloodstream form assessed as induction of necrosis at 2 mM after 24 hrs using propidium iodide staining by FACS analysis. In kind it is functional. In outline:
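Bloodstream forms exposed 24 h at 37°C, 5% CO₂. Cells at 2 × 10⁶/ml incubated 10 min with propidium iodide (5 μg/ml), and uptake read by flow cytometry as a measure of membrane integrity. Digitonin (6 μM) served as the necrosis positive control.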

Experiment [14] relates to Trypanosoma brucei. Kind of experiment: Effect on cell cycle of Trypanosoma brucei bloodstream form assessed as DNA content at 2 mM after 24 hrs using propidium iodide staining by FACS analysis. In kind it is functional. An outline of the steps: as §1
For experiment [15], the system named is Trypanosoma brucei. Kind of experiment: Induction of apoptosis-like programmed cell death in Trypanosoma brucei bloodstream form assessed as loss of mitochondrial-membrane potential at 2 mM after 24 hrs by TMRE staining. The experiment is classed as functional. An outline of the steps:
(§4)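 T. brucei MITat 1.2 (EATRO 427) bloodstream forms were grown axenically at 37°C, 5% CO₂ and exposed to DHA for 24 h. Cells at 10⁶/ml were stained with 25 nM TMRE in culture medium for 30 min at 37°C and read at once by flow cytometry. Depolarization control: valinomycin 100 nM. Lower fluorescence signifies lost membrane potential.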

Experiment [16] has as its system Trypanosoma brucei. Kind of experiment: Effect on morphological changes in Trypanosoma brucei bloodstream form assessed as increase in autophagic vaculoe structures at 3 mM after 24 hrs by transmission electron microscopy. In kind it is functional, organism-based. In outline:
as §3

Experiment [17] has as its system Trypanosoma brucei. In words: Induction of apoptosis-like programmed cell death in Trypanosoma brucei bloodstream form assessed as increase in intracellular reactive oxygen species production at 2 mM after 24 hrs by FACS analysis. The experiment is classed as functional. In outline: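 Bloodstream-form T. brucei MITat 1.2 (VSG 221, strain EATRO 427) were grown axenically at 37°C, 5% CO₂ and exposed to DHA for 24 h. Control and treated cells were then loaded with 10 μM dichlorofluorescein diacetate for 1 h at 37°C. Intracellular fluorescence intensity was read by flow cytometry.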

The test system of experiment [18] is Trypanosoma brucei. Kind of experiment: Effect on cell cycle of Trypanosoma brucei bloodstream form assessed as induction of necrosis at 5 uM after 24 hrs using propidium iodide staining by FACS analysis. The experiment is classed as functional.
In experiment [19] the test system is Trypanosoma brucei. Kind of experiment: Induction of apoptosis-like programmed cell death in Trypanosoma brucei bloodstream form assessed as loss of mitochondrial-membrane potential at 5 uM after 24 hrs by TMRE staining. In kind it is functional.
Experiment [20] deals with Trypanosoma brucei. In words: Effect on morphological changes in Trypanosoma brucei bloodstream form assessed as disorder of mitochondrion structure at 3 mM after 24 hrs by transmission electron microscopy. The experiment is classed as functional, organism-based. In outline:
as §3

The test system of experiment [21] is Trypanosoma brucei. In words: Effect on morphological changes in Trypanosoma brucei bloodstream form assessed as presence of more than one flagellum at 5 mM after 20 hrs by scanning electron microscopy. The experiment is classed as functional, organism-based. In outline: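 Cells grown 20 h with 5 mM DHA. Fixed and stained as for TEM (glutaraldehyde, osmium tetroxide, uranyl acetate), then dehydrated through 50, 75, 95 and 100% ethanol. Critical-point dried and gold-palladium sputter-coated for scanning electron microscopy.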

Experiment [22] concerns Trypanosoma brucei. Kind of experiment: Effect on morphological changes in Trypanosoma brucei bloodstream form assessed as presence of atypical combination of number of nucleus after 24 hrs using DAPI staining by phase-contrast microscopy. The experiment is classed as functional, organism-based. In outline:
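Bloodstream forms (MITat 1.2, EATRO 427) grown 24 h with or without DHA. Aliquots washed twice in PBS, resuspended, placed on slides and fixed with methanol. Stained 5 min with DAPI (0.1 μg/ml final), then washed. Phase-contrast and fluorescence images scored for nucleus/kinetoplast numbers (1N1K, 1N2K, 2N2K, 2N1K, abnormal). n = 4, Student's t test, SD.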

In experiment [23] the test system is Trypanosoma brucei. In words: Induction of apoptosis-like programmed cell death in Trypanosoma brucei bloodstream form assessed as loss of mitochondrial-membrane potential at 4 mM after 24 hrs by TMRE staining. In kind it is functional. An outline of the steps:
as §4

In the case of `O=C(CO)CO` [DIHYDROXYACETONE], the Activity is 50% in the experiment on Trypanosoma brucei [1]; 11.9% with Trypanosoma brucei [2]; “Dose-dependent effect” with Trypanosoma brucei [4]; 35.8% in the experiment on Trypanosoma brucei [7]; 10.1% in the experiment with Trypanosoma brucei [8]; 20% in the experiment with Trypanosoma brucei [10]. Also, the Activity worked out at 8.3% with Trypanosoma brucei [13]; 9% in the experiment with Trypanosoma brucei [14]; 7.3% with Trypanosoma brucei [15]; 10.6% in the experiment with Trypanosoma brucei [17]; 4.5% in the experiment with Trypanosoma brucei [18]; 31.4% in the experiment with Trypanosoma brucei [19]. Further, the Activity result was “Dose-dependent effect” with Trypanosoma brucei [22] and 26.8% with Trypanosoma brucei [23]. In addition, the outcome with Trypanosoma brucei [3], with Trypanosoma brucei [5], in the experiment with Trypanosoma brucei [6], in the experiment on Trypanosoma brucei [11], in the experiment with Trypanosoma brucei [12] and in the experiment on Trypanosoma brucei [16] was Active. Also, the result in the experiment with Trypanosoma brucei [20] and in the experiment with Trypanosoma brucei [21] was Active. The result with Trypanosoma brucei [9] was inactive.
